# Test results taken from PMC6996349 (Hepatology Communications, 2019).
# What was measured:
# NASH patients [1] = settings: 1.8 or 2.7 g/day, 1 year; cited from earlier work
# [2] = tested on: subjects with elevated triglycerides; settings: 4 g/day oral; cited from earlier work
# ob/ob mice = assay: Glucose metabolism and insulin resistance in ob/ob mice; format: in vivo; settings: for Glucose metabolism, effect: fenofibrate 100, pioglitazone 30 mg/kg/d in diet
# How it was run: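 Male ob/ob mice aged 6-8 weeks, n = 10/group, either untreated or given test compound at 135 mg/kg/d in the diet for 5 weeks. Reference-agent groups were also dosed in the diet. Blood glucose, insulin, HbA1c and HOMA-IR were measured after 4 weeks on tail-vein EDTA blood taken after a 4-h fast. Body weight was recorded between 8 and 9 am. Mean ± SEM; Kruskal-Wallis then Mann-Whitney U.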
# NASH patients [3] = settings: PIVENS study; cited from earlier work
# APOE*3Leiden.CETP mice [4] = format: in vivo
# How it was run: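 High-fat/cholesterol-fed male APOE*3Leiden.CETP mice aged 8-15 weeks, n = 12/group, given corn-oil vehicle or test compound at 112 mg/kg/d by daily oral gavage for 20 weeks. Liver cross sections were stained with H&E or sirius red and scored with an adapted human NASH grading system. Hepatic lipids were determined biochemically. Body weight was monitored regularly. Mean ± SEM; nonparametric group comparisons.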
# APOE*3Leiden.CETP mice [5] = assay: Hepatic lipotoxic lipid species; format: in vivo; settings: 20 weeks, versus control
# How it was run: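 Male APOE*3Leiden.CETP mice aged 8-15 weeks on a high-fat diet (24% wt/wt lard, 1% wt/wt cholesterol), n = 12/group. Mice received daily corn-oil vehicle gavage or test compound at 112 mg/kg/d by oral gavage for 20 weeks, starting with the diet. Harvested livers underwent lipidomics and reduced/oxidized glutathione assays. Mean ± SEM; Kruskal-Wallis then Mann-Whitney U.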
# [6] = 20 weeks, icosabutate 112 mg/kg/d, rosiglitazone 13 mg/kg/d
smiles,measurement,setting,value
"CC/C=C\C/C=C\C/C=C\C/C=C\C/C=C\CCCC(=O)OCC [EPA ethyl ester, eicosapentaenoic acid (EPA) ethyl ester]",Effect on liver histology,NASH patients [1],no effect
same,"Major adverse cardiovascular events, effect",[2],markedly reduce
CC(C)OC(=O)C(C)(C)Oc1ccc(C(=O)c2ccc(Cl)cc2)cc1 [fenofibrate],"Plasma adiponectin, increase versus control",ob/ob mice; after 4 weeks of treatment,neither fenofibrate nor icosabutate affected
same,"Plasma insulin, change versus control",ob/ob mice; after 4 weeks of treatment,less pronounced
same,Reduction of blood glucose AUC (0‐120 minutes) in oral glucose tolerance test,"ob/ob mice; after 5 weeks of treatment, 2 g/kg glucose, 4-hour fasted",less potent effect
same,"Glucose metabolism, effect",ob/ob mice,also improved glucose metabolism
CCc1ccc(CCOc2ccc(CC3SC(=O)NC3=O)cc2)nc1 (stereo not shown) [pioglitazone],"Fibrosis, effect",NASH patients [3],without change
same,"Lobular inflammation, effect",NASH patients [3],improvements
same,"Plasma adiponectin, increase versus control",ob/ob mice; after 4 weeks of treatment,4.5 fold
same,"HOMA‐IR, change versus control","ob/ob mice; after 4 weeks of treatment, icosabutate 135, pioglitazone 30 mg/kg/d",−97%
same,"Glucose metabolism, effect",ob/ob mice,also improved glucose metabolism
CN(CCOc1ccc(CC2SC(=O)NC2=O)cc1)c1ccccn1 (stereo not shown) [rosiglitazone],"Fibrosis, effect",APOE*3Leiden.CETP mice [4]; 20 weeks,no change
same,"Number of inflammatory cell aggregates, change versus control",APOE*3Leiden.CETP mice [4]; 20 weeks,−67%
same,"Serum amyloid A, change versus control",APOE*3Leiden.CETP mice [4]; 20 weeks,−46%
same,"Hepatic cholesterol ester, effect","APOE*3Leiden.CETP mice [4]; 20 weeks, biochemical analysis of intrahepatic lipids",significant reduction
same,"Hepatocellular hypertrophy, change versus control",APOE*3Leiden.CETP mice [4]; [6],did not significantly affect
same,"Microvesicular steatosis, change versus control",APOE*3Leiden.CETP mice [4]; [6],did not significantly affect
same,Serum amyloid A,"APOE*3Leiden.CETP mice [4]; after 20 weeks of treatment, control 29.8 ± 5.0, mean ± SEM",16.1 ± 3.3
same,Plasma monocyte chemoattractant protein 1,"APOE*3Leiden.CETP mice [4]; after 20 weeks of treatment, control 111.5 ± 17.1, mean ± SEM",65.1 ± 5.1
same,"Body weight, change versus control","APOE*3Leiden.CETP mice [4]; week 16 and 20, data not shown",did not significantly increase
same,"Hepatic GSH:GSSG ratio, effect",APOE*3Leiden.CETP mice [5],had no effect
same,"Hepatic GSSG, effect",APOE*3Leiden.CETP mice [5],had no effect
same,"Hepatic concentration of FFAs, effect",APOE*3Leiden.CETP mice [5],had no effect
same,"Hepatic concentration of HETEs (11[R]‐, 12‐, 15[S] isomers), effect",APOE*3Leiden.CETP mice [5],significant increase
same,"Hepatic concentration of arachidonic acid, effect",APOE*3Leiden.CETP mice [5],had no effect
same,"Hepatic concentration of bile acids, effect",APOE*3Leiden.CETP mice [5],had no effect
same,"Hepatic concentration of ceramides, effect",APOE*3Leiden.CETP mice [5],had no effect
same,"Hepatic concentration of diacylglycerols (DAGs), effect",APOE*3Leiden.CETP mice [5],had no effect
